Assay results reported in the RNAGym collection of RNA variant scans (doi:10.1038/nmeth.2970).

B1: NELF-E aptamer (parent)
chain: CCCAACGACUGCCGAGCGAGAUUACGCUUGAGCGCCCCACUGAGGAUGCCCACGGGCGAUUGGGGCACGG

Variants of: B1
Test: HiTS-RAP
Details: with NELF-E (Drosophila)
Method in brief: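 Aptamer DNA templates bearing a T7 promoter and a ter site were sequenced on an Illumina GAIIx flowcell. T7 RNA polymerase then transcribed them in situ, and GST-Tus halted transcription over 30 minutes at 37°C. After a 30-minute room-temperature equilibration with NELF-E-mOrange at 0.064 to 1000 nM in HEPES binding buffer, clusters were imaged, using only the first binding curve. Intensities normalised to sequencing intensity were averaged per sequence and fitted with weighted Hill fits to give Kd, retaining only fits whose variance stayed under 1,000,000.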

Variant | Kd [nM]
A5G A46G | 15.3
A5G A46U | 90.8
A4U U41G | 6.46
A4U U41C | 66
A4U U41A | 86.3
A5C G16U | 8.04
A4G G16A | 6.14
A4G G16U | 6.47
A5G C33U | 6.71
A4U G18A | 4.13
A5G C53U | 4.59
A5G C66U | 6.42
A4U G65A | 5.54
A4U G65U | 6.16
A4U A31G | 6.99
A4U A31U | 7.69
A4G C66G | 5.69
A4G C66U | 5.13
A4G G34A | 7.45
A4G G34C | 10.8
A4G G34U | 6.59
A5G A15G | 6.77
A5G A15U | 7.04
A4C U29G | 7.86

Variant | Kd [nM]
A5C G7U | 7.5
A4C U41G | 8.98
A4U C38U | 6.95
A4G C49U | 20.8
A4U G55A | 8.55
A5G C25G | 6.52
A4U A39G | 10.9
A4U A39U | 31.1
A4G G18A | 5.38
A4G G18U | 5.96
A4U C17G | 5.58
A4U C17U | 5.01
A4U C51U | 7.05
A4G C35U | 13.5
A4G C35A | 9.55
A4U G20U | 6.62
A4U C50U | 12.7
A5G C50G | 6.45
A5G C50U | 21.6
A5G C9U | 6.36
A5G C9G | 5.97
A5G A24G | 6.27
A4G A5G | 5.81
A4G A5U | 5.91

Variant | Kd [nM]
A4G A5C | 6.45
A5C U41G | 7.61
A4G C25U | 6.15
A4G C25G | 5.98
A4G C25A | 6.24
C1U | 4.73
C1G | 4.93
C1A | 4.94
A4U G30A | 3.77
A4U G11A | 4.95
A4U G11U | 6.41
A5G A19G | 5.88
A5G A19U | 7.26
A4C U23G | 7.29
A4G U61G | 9.81
A4G U61A | 37.8
A4G U61C | 66.2
A5G C40U | 60.2
A4U U23G | 6.29
A4G A67C | 5.34
A4G A67U | 6.47
A4G A67G | 6.54
A4G G11U | 6.46
A4G G11A | 6.4

Variant | Kd [nM]
A4G G44U | 7.66
A4G G44A | 54.3
A5G A52G | 4.26
A5G A52U | 17
A5C G14U | 6.73
A4U U29A | 4.29
A4U U29C | 5.56
A4U U29G | 5.91
A5G A59G | 29.5
A5G A59U | 113
A4G A24G | 6.26
A4G A24U | 6.89
A5G C36U | 6.13
A4U G64A | 10.1
A4G U29C | 6.03
A4G U29G | 5.5
A4G U29A | 5.44
A4G G32U | 5.95
A4G G32A | 5.33
A4U G26U | 4.31
A4U G26A | 4.14
A4G C51G | 4.36
A4G C51A | 9.97
A4G C51U | 7.58

Variant | Kd [nM]
A4C A24G | 7.08
A4G U60C | 9.89
A4G U60G | 6.94
A4G U60A | 10.6
A4G A52G | 4.59
A4G A52U | 18.3
A4G A52C | 6.42
A4G U47G | 7.07
A4G U47A | 12.3
A5C C13G | 6.73
A4U U10C | 6.91
A4U U10A | 4.41
A4U U10G | 5.45
A4U A46G | 58.7
A4U A15G | 5.02
A4U A15U | 6.22
A4G G42A | 45.2
A4G G42U | 9.27
A4U A43G | 40
A4U G56A | 10.8
A4G G58U | 13.2
A5G A39C | 22.3
A5G A39G | 13.2
A5G A39U | 34.5

Variant | Kd [nM]
A4G U10G | 5.09
A4G U10A | 5.89
A4G U10C | 5.06
A4G G55A | 8.61
A4G G55U | 7.68
A4G G55C | 8.07
A4C C6G | 8.66
A4C C9G | 7.49
A4G G14A | 5.98
A4G G14U | 6.38
A4G U23C | 4.96
A4G U23G | 5.42
A4G U23A | 5.89
A4G G30U | 5.76
A4G G30A | 4.89
A4G C37A | 12.3
A4G C37G | 6.99
A4G C37U | 13.2
A4G C27A | 5.54
A4G C27G | 5.73
A4G C27U | 4.47
A5G C38U | 9.85
A4U U28C | 7.47
A4U U28A | 5.47

Variant | Kd [nM]
A4G A19C | 4.21
A4G A19G | 5.64
A4G A19U | 6.08
A4U A8U | 6.22
A4U A8G | 6.19
A4G G54A | 14.1
A4G G54U | 6.61
A4G A46U | 72.7
A4G A46G | 37.6
A4G G20U | 7.1
A4G G20A | 5.15
A4G C17G | 5.57
A4G C17A | 4.31
A4G C17U | 5.09
A4U G34A | 6.2
A4G C38A | 44.4
A4G C38U | 8.59
A5G A21U | 6.3
A5G A21G | 5.66
A4G G62A | 20.8
A4G G62U | 8.86
A5G A67G | 6.71
A5G A67U | 7.84
A4U C57U | 5.44

Variant | Kd [nM]
A4U A52G | 4.05
A4U A52U | 20.1
A4G G48U | 8.36
A4G G48A | 11
A4G G7U | 6.07
A4G G7A | 6.95
A4G G7C | 7.38
A5G C27U | 5.87
A4U G7U | 6.61
A4U G63A | 13.6
A4U G63U | 11.1
A4G G45U | 8.32
A4G G45A | 85.6
A4G G64C | 7.19
A4G G64U | 7.6
A4G G64A | 8.61
A4U U22G | 5.86
A4U U22C | 5.97
A4C U22G | 6.04
A4C G7U | 6.88
A4G C50A | 17.7
A4G C50G | 10.4
A4G C50U | 14.2
A4G C53A | 6.64

Variant | Kd [nM]
A4G C53G | 7.58
A4G C53U | 3.85
A5G C37U | 10.4
A4U A5G | 5.88
A4U A5U | 4.82
A4G C13G | 5.3
A4G C13U | 4.78
A4G C13A | 5.91
A4U G16U | 6.93
A4G A43U | 57
A4G A43G | 22.2
A4G A43C | 90.1
A5C U23G | 7.92
A4U | 5.39
A4G | 5.08
A4C | 6.33
A5C A8C | 8.75
A5C A8U | 8.29
A5C A8G | 6.78
A4U C25G | 5.99
A4U C25U | 4.95
A5G A31U | 5.74
A5G A31G | 7.69
A4U U47G | 6.26

Variant | Kd [nM]
A4U U47A | 12.5
A4C A5G | 6.09
A4U A24G | 6.45
A4U A59G | 70.4
A5C U10G | 6.68
A5C U29G | 7.04
A4G C57U | 5.88
A4G C57G | 7.07
A4G C12A | 5.36
A4G C12G | 5.9
A4G C12U | 5.25
A4U C12U | 5.44
A4U C12G | 5.79
A4U A21U | 6.22
A4U A21G | 5.7
A4G C6A | 6.8
A4G C6G | 5.28
A4G C6U | 6.08
A5C U22G | 6.87
C2A | 5.18
C2U | 5.27
C2G | 5.3
A4G A8G | 5.83
A4G A8C | 6.29

Variant | Kd [nM]
A4G A8U | 6.21
A4U U61C | 74.2
A4U U61A | 22.7
A5G C17U | 6.29
A5G C17G | 5.22
A4U C66U | 5.14
A4G A31U | 6.57
A4G A31C | 4.18
A4G A31G | 7.17
A4G C9U | 5.95
A4G C9A | 6.66
A4G C9G | 5.74
A4G U28A | 4.59
A4G U28G | 6.58
A4G U28C | 9.05
A5G | 5.54
A5C | 6.55
A4G A15U | 6.63
A4G A15G | 4.97
A4C G14U | 7.54
A4U G32A | 5.67
A4G G26A | 4.55
A4G G26U | 7.06
A4C U10G | 6.48

Variant | Kd [nM]
A4G A39C | 30.7
A4G A39G | 10.6
A4G A39U | 25.9
A4G C36A | 7.98
A4G C36U | 7.32
A4G C36G | 10.4
C3U | 5.55
C3A | 5.8
C3G | 5.16
A5G A43G | 25.6
A5G A43U | 33.6
A4U C13G | 5.84
A4U C13U | 5.19
A4U C13A | 4.82
A4U A67G | 5.89
A4G A21U | 5.84
A4G A21G | 6
A4G C33U | 5.81
A4G C33A | 5.4
A4G C33G | 5.81
A4U C37A | 13
A4U C37U | 9.84
A5G C12A | 5.04
A5G C12U | 6.51

Variant | Kd [nM]
A5G C12G | 6.02
A4G G65U | 6.71
A4G G65C | 16.2
A4G G65A | 5.5
A4C A8G | 6.82
A5G C51U | 7.39
A5G A8C | 9.31
A5G A8U | 6.29
A5G A8G | 6.06
A4G G63C | 28.6
A4G G63A | 15.1
A4G G63U | 11.1
A5G G7U | 6.59
A5G G7A | 6.52
A4U C6G | 5.99
A4U C6U | 6.4
A4G C40U | 64.8
A4G C40G | 6.29
A5G C6U | 5.92
A5G C6A | 6.25
A5G C6G | 5.46
A4U G62A | 13.5
A5C C6G | 5.97
A5C C6A | 7.97

Variant | Kd [nM]
A4U A19U | 5.66
A4U A19G | 6.92
A4C C12G | 7.65
A4G G56A | 9.42
A4G G56U | 6.06
A4G A59G | 40
A4G A59U | 113
A5C C9G | 7.82
A4U C9G | 5.93
A4U C9U | 5.8
A4U C53U | 3.61
A4U G14U | 6.79
A4U G14A | 6
A4G U41G | 5.56
A4G U41C | 73
A4G U41A | 73.6
A4G U22C | 4.86
A4G U22G | 5.51
A4G U22A | 6.17
A5G C13G | 5.6
A5G C13U | 5.63
A5G C13A | 5.36
